Most compounds without a hit are left out; they make up all but 3.4% or so of the library.
MC4R antagonist – antagonists of human melanocortin 4 receptor (MC4R); P32245; MC4R-expressing cells, MTII-stimulated cAMP, LANCE TR-FRET; inhibition, % at 6.5 µM; actives 0.48% (n = 360,000);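 active means inhibition above its plate's cutoff, the mean of tested wells on that plate plus 3 SD, cut at about 29% in these data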
Target sequence (P32245 whole entry, looked up): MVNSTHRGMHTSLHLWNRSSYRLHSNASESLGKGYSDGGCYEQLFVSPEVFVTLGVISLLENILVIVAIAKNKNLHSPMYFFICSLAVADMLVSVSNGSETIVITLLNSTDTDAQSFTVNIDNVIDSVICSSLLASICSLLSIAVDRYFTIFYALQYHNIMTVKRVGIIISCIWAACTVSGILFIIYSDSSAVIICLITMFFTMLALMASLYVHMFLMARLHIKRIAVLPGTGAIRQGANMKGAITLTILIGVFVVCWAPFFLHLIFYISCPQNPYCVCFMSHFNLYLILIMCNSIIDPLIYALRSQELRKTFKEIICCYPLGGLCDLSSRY
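System: U2OS cells stably expressing human melanocortin 4 receptor (MC4R). Reagent: Melanotan II challenge after compound preincubation. Doses: 6.5 µM. Times: 30-min compound, 1-h challenge, 1-h detection, room temperature. Measured by: TR-FRET with Eu-cAMP and labeled anti-cAMP, 671 nm. Replicates: singlicate.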
MIN6 prolif – inducers of beta-cell replication in MIN6 cells. MIN6 cells proliferation, ATPlite luminescence, 48 h; cells starved in 0.2% serum; 100% = growth in 10% serum. proliferation, % at 10 µM. actives 0.29% (n = 330,000);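 active means compounds whose signal lies at least 3.5 SD above the mean of all wells on their plate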
MC4R ag barr – activates human MC4R beta-arrestin recruitment; U2OS MC4R beta-arrestin complementation, luminescence; percent of melanotan II response, DMSO zero; activation, % at 8.9 µM; actives 0.98% (n = 360,000); AID 540308;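 active means activation above a per-plate cutoff, the mean activation of sample wells on that plate plus 3 SD, cut at about 8% in these data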
TMEM16A inh – blocks the mouse calcium-activated chloride channel TMEM16A; HEK293 TMEM16A/YFP iodide influx fluorescence, ionomycin; normalized B-score (activity score, 25-100; higher = stronger inhibition) at 10 µM; actives 1.2% (n = 310,000);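 active means ratio plate-corrected score three or more library SD toward inhibition, starting fluorescence score within five deviations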;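 further: score derived from kinetic fluorescence span divided by baseline fluorescence per well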
HTR2A ag – activates the mouse 5-HT2A serotonin receptor; AID 624169; actives 0.66% (n = 360,000); activation, % at 7.6 µM; CHO-K1 mHTR2A beta-arrestin complementation, luminescence; percent of 30 µM serotonin response; P35363;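 active means activation above a run cutoff, the mean activation of all tested compounds plus 3 SD, cut at about 14% in these data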
TMEM16A act – activators or potentiators of mouse TMEM16A chloride channel | Q8BHY3 | HEK293 TMEM16A/YFP-H148Q/I152L, iodide quench fluorescence; active compounds read low | B-score at 10 µM | actives 0.3% (n = 340,000) | AID 623877;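 active means fluorescence-ratio B-score plate-corrected deviation score at least 3 library SD below zero, with starting fluorescence score within 5 deviations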;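 further: channel opened by trigger with iodide after compound preincubation; score built on the fluorescence ratio of max minus min over baseline; more negative score means more quench and so TMEM16A activation or potentiation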
A number is an active result; . = inactive; / = not tested or not shown.

SMILES | MC4R antagonist | MIN6 prolif | MC4R ag barr | TMEM16A inh | HTR2A ag | TMEM16A act
Cc1cccc(NC(=O)CC2C(=O)NCCN2C(=O)Nc2ccc(Cl)cc2)c1 (stereo unspecified) | . | . | . | . | . | .
CC(C)(C)C1CCC(OCC(O)CN2CCN(c3ccccc3)CC2)CC1 (stereo unspecified) | . | . | . | . | . | .
O=C(c1cccc(S(=O)(=O)N2CCN(c3ccc(F)cc3)CC2)c1)N1CCCC(C(F)(F)F)C1 (stereo unspecified) | . | . | . | 25 | . | .
CCOc1cc(C)c(-c2onc(C(F)(F)F)c2-c2csc(C)n2)c(O)c1 | . | . | . | 100 | . | .
O=C(Nc1ccc(Br)c2ccccc12)c1ccc2ccccc2c1O | . | / | . | 100 | . | .
Cc1cc(Nc2nc3ccccc3nc2Cl)n(-c2ccc([N+](=O)[O-])cc2)n1 | . | . | . | 100 | . | .
COCc1cc(CN2CCCC(C(=O)Nc3cccc(-n4cnnn4)c3)C2)ccc1OC (stereo unspecified) | . | . | . | . | . | .
CSc1ccc(NC(=O)Nc2cccn(Cc3ccccc3)c2=O)cc1 | . | . | . | 100 | . | .
c1cn2cc(CN3CCOCC3)nc2s1 | . | . | . | 25 | . | .
COc1ccc(/C=C/C(=O)NCc2cn(C)nc2C)cc1COc1ccc(Cl)cc1Br | . | . | . | 100 | . | .
Cc1ccc(S(=O)(=O)N(C)C[C@H]2OCCCC[C@@H](C)Oc3ccc(NC(=O)Cc4ccccc4)cc3C(=O)N([C@H](C)CO)C[C@@H]2C)cc1 | . | / | . | / | . | /
CC(C)c1cc(C(C)C)n2nc(N)nc2n1 | . | . | . | . | . | .
O=C(NC1CCC1)C1CCC(=O)N(Cc2cccc(F)c2)C1 (stereo unspecified) | . | . | . | . | . | -6.21
COc1ccc(-n2nc(C(=O)NCC(=O)Nc3cccc(Cl)c3)c3ccccc3c2=O)cc1OC | . | . | . | 25 | . | .
CC(=O)/C(C#N)=C1\NC(=O)C(Cc2ccc(C)c(C)c2)S1 (stereo unspecified) | . | . | . | 25 | . | .
CC(C)C(=O)Nc1cccc(NC(=O)c2cccc([N+](=O)[O-])c2)c1 | . | . | . | . | . | .
Fc1ccccc1C1c2cccn2CCN1C(=S)Nc1ccc(Br)cc1 (stereo unspecified) | . | . | . | . | . | -4.6
O=c1cc(NS(=O)(=O)c2ccccc2)nc(SCc2c(Cl)cccc2Cl)[nH]1 | . | . | . | . | . | .
CC1=CC(C)(C)N2C(=O)C3(C(C#N)=C(N)OC4=C3C(=O)CCC4)c3c(C)c(C)cc1c32 (stereo unspecified) | . | . | . | . | . | .
COc1ccc(NC(=O)c2cccc(N3C(=O)c4cccc([N+](=O)[O-])c4C3=O)c2)cc1 | . | . | . | . | . | .
O=C(CCCl)N(Cc1nc2ccccc2c(=O)[nH]1)Cc1cccs1 | . | . | . | . | . | .
CC(C)(C)c1ccc(C(=O)CC(=O)c2cc(Cl)ccc2O)cc1 | . | . | . | 25 | . | .
CCCCNS(=O)(=O)c1ccc2nc(SCC(=O)Nc3sccc3C#N)[nH]c2c1 | . | . | . | 100 | . | .
Cc1cccc(OCC(=O)O/N=C(\N)c2ccc(Cl)cc2)c1 | . | . | 12 | . | . | .
CC(C)(C)n1cnc2cc(NCc3ccc(Br)cc3)ccc21 | . | . | . | . | . | -9
SMILES | MC4R antagonist | MIN6 prolif | MC4R ag barr | TMEM16A inh | HTR2A ag | TMEM16A act
N#C/C(=C/c1ccc(-c2ccc(S(N)(=O)=O)cc2)o1)c1nc2ccccc2s1 | . | . | . | . | . | .
COc1cccc(/C=N/NC(=O)c2ccc(-n3cnnn3)cc2)c1 | . | . | . | / | . | .
CC1(c2ccc(OC(F)F)cc2)NC(=O)N(CC(=O)Nc2ccc(OC(F)F)cc2)C1=O (stereo unspecified) | . | . | . | . | . | -14
Cc1ccccc1OCC(O)Cn1c(Br)nc2c1c(=O)[nH]c(=O)n2C (stereo unspecified) | . | . | . | . | . | .
COCCCNC(=O)CCc1c(C)c2cc3c(C)coc3cc2oc1=O | . | . | . | . | . | .
CCOC(=O)c1cc(S(=O)(=O)N2CCN(Cc3ccccc3)CC2)cn1C | . | . | . | . | . | .
C[C@H](CO)N1C[C@H](C)[C@@H](CN(C)C(=O)Nc2ccc(C(F)(F)F)cc2)Oc2c(NC(=O)Nc3ccc(C(F)(F)F)cc3)cccc2C1=O | . | . | . | / | 15 | .
COC(=O)C1(C(=O)OC)c2ncccc2N(S(=O)(=O)c2ccc(C)cc2)C1CC(=O)c1ccccc1 (stereo unspecified) | / | / | / | / | . | /
NNC(=O)c1ccc(COc2ccc3c(c2)CCC3)o1 | . | . | . | . | . | .
CC(C)(C)c1ccc(C2=CC(c3ccccc3F)n3ncnc3N2)cc1 (stereo unspecified) | . | . | . | . | . | .
Cc1ccc(OCC(=O)NNC(=O)C2CCN(c3ncccn3)CC2)cc1 | . | . | . | . | . | .
COc1cc(/C=C(/C#N)c2nc3ccccc3[nH]2)ccc1OC(=O)c1ccco1 | . | . | . | . | . | -4.83
N#C/C(=C/c1ccc(O)c([N+](=O)[O-])c1)C(=O)Nc1ccccc1 | . | . | . | 25 | . | .
CCc1cc(C(=O)NNC(=S)NCc2ccccc2)cs1 | . | . | . | . | . | .
O=C(NCC(=O)N1CCN(S(=O)(=O)/C=C/c2ccccc2)CC1)c1ccccc1F | . | . | . | . | . | .
CO/N=C(\C(=O)N[C@@H]1C(=O)N2C(C(=O)O)=C(COC(N)=O)CS[C@H]12)c1ccco1 | . | . | . | . | 15 | .
O=C(CCN1C(=O)/C(=C\c2ccccc2F)SC1=S)Nc1ccc(C(=O)O)c(O)c1 | . | . | . | . | . | .
CC1CCCCN1S(=O)(=O)c1cccc2nonc12 (stereo unspecified) | . | . | . | . | . | .
Cc1cc(C(=O)OCC(=O)Nc2cccc(S(=O)(=O)N3CCOCC3)c2)c(C)o1 | . | . | . | . | . | -6.2
Cc1nn2c3ccccc3n(Cc3ccccc3)c2nc1=O | . | . | . | . | . | -20
O=C(N/N=C/c1cc(Cl)c(O)c(Cl)c1)c1cc2c(ccc3ccccc32)o1 | . | . | . | 100 | . | .
Cc1cccc(C)c1NC(=O)CN1CCc2ccccc2C1 | . | / | . | . | . | .
O=C(N/N=C/c1cc(Br)c(O)c(Br)c1)c1cc2c(ccc3ccccc32)o1 | . | . | . | 100 | . | .
O=C(OCc1ccccc1)N(CCF)c1cn(Cc2ccccc2)c(=O)n(Cc2ccccc2)c1=O | . | / | . | / | . | .
O=c1[nH]ncn2cccc12 | . | . | . | 100 | . | .
Cc1ccc(NC(=O)CSc2ccccc2)cc1S(=O)(=O)N1CCCCC1 | . | . | . | / | . | .
CCN1CCN(c2nc(Nc3cccc(OC)c3)nc(N)c2[N+](=O)[O-])CC1 | . | . | . | . | . | .

Screens as filed in PubChem.
